Bioassay records as filed in PubChem BioAssay.
PHOSPHO1 inh – PubChem AID 1565 | Phosphoethanolamine/phosphocholine phosphatase (Homo sapiens), Q8TCT1 | recombinant PHOSPHO1, absorbance phosphatase assay | inhibition, % at 13.3 µM | 1.1% of 290,000 active; in the data active means inhibition above about 60%
Target sequence (Q8TCT1 whole entry, looked up): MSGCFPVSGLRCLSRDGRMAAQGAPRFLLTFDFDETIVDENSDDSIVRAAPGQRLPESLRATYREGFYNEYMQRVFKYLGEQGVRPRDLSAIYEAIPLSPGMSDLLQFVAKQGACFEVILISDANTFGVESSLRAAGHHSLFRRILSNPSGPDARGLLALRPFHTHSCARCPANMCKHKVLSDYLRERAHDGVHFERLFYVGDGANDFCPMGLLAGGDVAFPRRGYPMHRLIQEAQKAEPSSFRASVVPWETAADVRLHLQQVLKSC
MrgX1 agonist – agonists of human MrgX1 receptor, primary screen, HEK293 cells, Fluo-4 calcium flux | 0.44% of 310,000 active | Fluo-4 calcium fluorescence, agonist mode; stronger effect = higher value | B-score at 10 µM;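 active means calcium response B-score plate-corrected fluorescence ratio at least 3 library SD, with starting fluorescence B-score inside 5 SD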
Target sequence (Q96LB2 whole entry, looked up): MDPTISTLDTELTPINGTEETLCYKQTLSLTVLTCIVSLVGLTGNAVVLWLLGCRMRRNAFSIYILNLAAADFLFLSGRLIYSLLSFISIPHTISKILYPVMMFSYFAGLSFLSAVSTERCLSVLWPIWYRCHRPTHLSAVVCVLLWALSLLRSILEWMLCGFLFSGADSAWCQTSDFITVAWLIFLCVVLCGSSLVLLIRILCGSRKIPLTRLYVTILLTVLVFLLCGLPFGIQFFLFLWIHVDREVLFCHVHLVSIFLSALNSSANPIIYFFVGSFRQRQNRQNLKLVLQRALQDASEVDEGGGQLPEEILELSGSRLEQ
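Material: MrgX1-expressing HEK293 cells / Dosing: compound as first of three additions / Incubation: overnight seeding, then 1 h dark dye loading / Signal: Fluo-4 NW calcium fluorescence / Evaluation: B-scored fluorescence response ratio / Benchmarks: positive and negative control wells on each plate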
RGS4 block – RGS4 inhibitors, primary screen, cell-based, HEK293 M3R inducible RGS4, calcium flux; Regulator of G-protein signaling 4 (Homo sapiens), P49798; 0.45% of 310,000 active; B-score at 10 µM; AID 463165, 2010; Fluo-4 calcium flux; stronger effect = higher value; triggered by carbachol at its EC20;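 active means B-score, a plate-corrected calcium signal, over three deviations above library mean, with baseline fluorescence within five deviations of library mean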;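 further: RGS4 expression induced by doxycycline in cells with stable M3 receptor; B-score is computed from the integrated fluorescence ratio over baseline after carbachol; higher B-score means a larger calcium signal and so more RGS4 inhibition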
MrgX1 allo act – positive allosteric modulators of MrgX1, primary screen, HEK293 cells, Fluo-4 calcium flux; Mas-related G-protein coupled receptor member X1 (Homo sapiens), Q96LB2; FDSS; stronger effect = higher value; B-score at 10 µM; 0.63% of 310,000 active; AID 588675, 2011;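 active means plate-corrected calcium response at least 3 library SD above typical, normal starting fluorescence, not activating the receptor alone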;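 further: compound read alongside a low EC10 to EC30 dose of BAM8-22 agonist; peak minus trough fluorescence over baseline measured at the second addition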
MrgX1 antag – antagonists of human MrgX1 receptor, primary screen, HEK293 cells, Fluo-4 calcium flux; B-score at 10 µM; AID 588676, 2011; BAM8-22 antagonism; stronger effect = lower value; 1.3% of 310,000 active; Mas-related G-protein coupled receptor member X1 (Homo sapiens), Q96LB2;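 active means calcium-response B-score plate-corrected more than 3 library SD below zero, starting fluorescence within 5 deviations, no agonist response on first addition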;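 further: peak minus trough fluorescence over baseline after final BAM8-22 challenge near maximal dose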
RGS4 act – RGS4 potentiators or activators, primary screen, cell-based, HEK293 M3R inducible RGS4, calcium flux; carbachol calcium flux Fluo4; stronger effect = lower value; B-score at 10 µM; 0.92% of 310,000 active; AID 463111, 2010;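 active means B-score of the integrated calcium signal more than 4 SD below the library mean, with starting fluorescence not abnormally high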;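 further: negative B-score means reduced calcium response which marks RGS4 activation or potentiation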
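System – HEK293 FlpIn-TREx cells, stable M3R, doxycycline-inducible RGS4 · Reagent – ECmax carbachol challenge · Times – compound preincubation 20 min at room temperature before agonist · Technique – Fluo4 fluorescence kinetic imaging of calcium · Measure – B score of integrated Fluo4 ratio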
RGS4 act valid – reduced carbachol calcium response, RGS4-induced M3R cells, confirmation, RGS4 activator project, cell-based, HEK293 M3R/RGS4 inducible, calcium flux, duplicate; shares compounds with RGS4 act; carbachol calcium flux Fluo4; inhibition, % at 10 µM; 89% of 1,100 active;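 active means inhibition above 3 SD of the buffer control wells, cut at about 41% in these data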;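 further: signal is the integrated peak-minus-minimum Fluo4 fluorescence over baseline ratio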
RGS4 act ctr – counter-screen for RGS4 activators: effect in non-induced cells. HEK293 M3R non-induced RGS4, Fluo4 calcium flux; after carbachol challenge at its EC90. AID 602283. 82% of 1,100 active. inhibition, % at 10 µM. shares compounds with RGS4 act;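 active means inhibition exceeding 3 SD of buffer-only control wells, cut at about 26% in these data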;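 further: percent drop in integrated peak-minus-baseline over baseline Fluo4 ratio after carbachol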
* marks the source's active call; other numbers are inactive results; i = inactive; / = not tested or not shown. This is a sample that favours compounds with a hit; in the whole collection about 4.5% have one here.

SMILES	PHOSPHO1 inh	MrgX1 agonist	RGS4 block	MrgX1 allo act	MrgX1 antag	RGS4 act	RGS4 act valid	RGS4 act ctr
CCOC(=O)N1CCC(N2Cc3cccc(C(=O)Nc4ccc(N(CC)CC)cc4C)c3C2=O)CC1	8	i	i	i	i	i	/	/
N#Cc1ccccc1Cn1cc(/C=N/Nc2ccc([N+](=O)[O-])cn2)c2ccccc21	23	i	i	i	-6.2*	-11*	78*	84*
CN1CCN(C(=O)C2CCN(c3ncc(C(F)(F)F)cc3Cl)CC2)CC1	47	i	i	i	i	-12*	86*	41*
O=C(NC1(C(F)(F)F)C(=O)Nc2c1c(=O)[nH]c(=O)n2Cc1ccccc1)c1ccc(Cl)cc1 (stereo not drawn)	14	i	i	i	i	i	/	/
CC1=NNC(=O)/C1=C\c1cn(-c2ccccc2)nc1-c1ccccc1	44	i	i	i	i	-11*	70*	34*
COCCNC(=O)C(c1cccnc1)N(Cc1ccccc1)C(=O)Cn1nnc2ccccc21 (stereo not drawn)	12	i	i	i	i	i	/	/
O=C(NC1(O)C(=O)c2ccccc2C1=O)c1ccc(C(F)(F)F)cc1	24	i	i	i	i	-7.6*	0	0
c1ccc(-c2nnc(N3CCN(c4ccccn4)CC3)c3ccccc23)cc1	-4	i	i	i	i	-8*	92*	79*
O=C(Nc1ccc(Cl)c(Cl)c1)Nc1cc(S(=O)(=O)N2CCOCC2)ccc1N1CCCC1	-40	i	i	i	i	-9.2*	72*	27*
CC(C)c1ccc(CN2CCC(Oc3ccc(C(=O)N4CCCC4)cc3)CC2)cc1	-5	i	i	i	i	-9.1*	92*	63*
CC1Cc2ccccc2N1C(=O)COC(=O)c1c2c(nc3ccccc13)CCCCC2 (stereo not drawn)	-15	i	i	i	i	-9*	88*	84*
CCN(CC)c1ccc(-c2nc3cnccn3c2NC2CCCC2)cc1	62*	i	i	i	i	-7.9*	54*	0
COCCNCC(=O)N1c2ccccc2Sc2ccccc21	40	i	i	i	i	-9.5*	94*	41*
COc1cc([C@@H]2CC=C(C(=O)O)[C@H](c3cccc(Cl)c3)N2S(=O)(=O)c2ccc(C)cc2)cc(OC)c1OC	/	i	/	i	i	/	/	/
c1ccc(OCCCN2CCCC2)cc1	15	i	i	i	i	i	/	/
O=C(CC1CCS(=O)(=O)C1)NC1CCCCC1 (stereo not drawn)	21	i	i	i	i	-9.3*	0	0
Cc1cc(OCC(=O)Nc2ccc(S(=O)(=O)N3CCN(C)CC3)cc2)ccc1Cl	2	i	i	i	i	-8.3*	0	0
C[C@@H]1C=C(C(=O)N2CCN(Cc3ccccc3)CC2)O[C@H](OCc2ccc(CO)cc2)C1	36	i	i	i	i	i	/	/
Nc1nonc1-c1nc2ccccc2n1CC(=O)O	8	i	i	i	i	i	/	/
CC1(C)CC(=O)C2=C(C1)OC(N)=C(C#N)C2c1cn(-c2ccccc2)nc1-c1ccccc1 (stereo not drawn)	-30	i	i	i	i	-11*	0	0
O=C(c1ccc(-c2nc3ccccc3s2)o1)N1CCN(c2ccccc2O)CC1	23	i	i	i	i	-8.3*	86*	53*
COC(=O)c1ccccc1NC(=O)c1ccc(COc2cc(C)cc(C)c2)o1	-11	i	i	i	i	-8.1*	46*	0
Cc1nn2c(-c3ccccn3)ccnc2c1Br	49	i	i	i	i	i	/	/
COC(=O)c1ccc(NC(=O)Cn2nc(C)c3ccccc3c2=O)cc1	45	i	i	i	i	i	/	/
CN(CCOC(=O)C1c2ccccc2Oc2ccccc21)C(C)(C)C	24	i	i	i	i	-7.9*	93*	96*
SMILES	PHOSPHO1 inh	MrgX1 agonist	RGS4 block	MrgX1 allo act	MrgX1 antag	RGS4 act	RGS4 act valid	RGS4 act ctr
Cc1c(CCOC(=O)C23CC4CC(CC(C4)C2)C3)sc[n+]1Cc1ccccc1	-17	i	i	i	i	-12*	92*	61*
CCOC(=O)CSc1nc(=O)n2cc(C)ccc2n1	37	i	i	i	i	i	/	/
COc1cc(NC(=O)c2cccs2)c(C(=O)OCC(=O)NC(=O)NCc2ccccc2)cc1OC	12	i	i	i	i	i	/	/
COc1ccc(Cl)cc1C(=O)CSc1nnnn1C	53	i	i	i	i	i	/	/
CCNC(=S)N(CCc1c(C)[nH]c2ccc(C)cc12)Cc1cccs1	33	i	i	i	i	i	/	/
NNC(=O)/C(=C\c1ccc(Br)cc1)NC(=O)c1cccs1	32	i	i	i	i	i	/	/
CCc1cc2ccccc2nc1SCC(=O)N1CCN(C(=O)c2ccco2)CC1	-22	/	i	/	/	i	/	/
c1ccc(OCc2ccc(CCCN3CCOCC3)cc2)cc1	43	i	i	i	i	-8.1*	58*	84*
COc1cccc(-c2nn(-c3ccc(C)cc3)cc2C(=O)N2CCc3cc(OC)c(OC)cc3C2)c1	/	i	i	i	i	-9.2*	45*	0
NC(=O)C[N+]1(CC#CC(O)(c2ccccc2)c2ccccc2)CCCC1	56	i	i	i	i	-12*	52*	0
S=C1N(c2ccccc2)C(c2ccc(Br)cc2)N2CCCN12 (stereo not drawn)	33	i	i	i	i	-11*	94*	90*
Cc1nc(C(=O)N(C)C)nn1-c1ccc([N+](=O)[O-])cc1	38	i	i	i	i	i	/	/
